Laboratory results as given in PMC12329029 (Scientific Reports, 2025).

Tests used:
[1] = system: MCF-7; details: read-out: activity against MCF-7 breast cancer cells in vitro; cited from earlier work
[2] = system: Akt protein in MDA-MB-231 cells; test: Akt concentration in cell lysates; assay type: cell-based, human; details: 20 µM, 24 h, control 8.22 U/mL
Procedure, shortened: (§1)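 MDA-MB-231 cells were grown in DMEM with 10% FBS and 1% penicillin/streptomycin at 37 °C, 5% CO2. They were reseeded in phenol-red-free DMEM with 10% CPSR1, used near 80% confluence and exposed to 20 µM for 24 h; untreated cells were the control. Cells were trypsinised, washed thrice in cold PBS, spun at 1000× g for 5 min at 4 °C, and 1.5 × 10^6 cells were lysed. Supernatants were frozen at −70 °C. Target protein was measured by antibody-precoated high-sensitivity kit. Three independent experiments in duplicate; one-way ANOVA with Tukey test.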

[3] = system: p53 tumour suppressor in MDA-MB-231 cells; test: p53 concentration in cell lysates; assay type: cell-based, human; details: 20 µM, 24 h
Procedure, shortened: as §1

[4] = system: proapoptotic Bax in MDA-MB-231 cells; test: Bax concentration in cell lysates; assay type: cell-based, human; details: 20 µM, 24 h
Procedure, shortened: as §1

Row | Compound | IC50 [1] [nM] | concentration of Akt [2] [U/mL] | change of p53 level vs control [3] | concentration of Bax [4] [pg/mL]
1 | CC(=O)OC1CCC2(C)C(CCC3(C)C2CC=C2C4CC(C)(C)CCC4(C(=O)n4ccc(=O)[nH]c4=O)CCC23C)C1(C)C (stereo not drawn) [1-[(3β)-3-(acetyloxy)-28-oxoolean-12-en-28-yl]-2,4(1 H,3 H)-pyrimidinedione] | < 100 | – | – | –
2 | C[C@H]1[C@H](C)CC[C@]2(C(=O)O)CC[C@]3(C)C(=CC[C@@H]4[C@@]5(C)CC[C@H](O)C(C)(C)[C@@H]5CC[C@]43C)[C@H]12 [Ursolic acid 1, Ursolic acid] | – | 4.49 | increased the p53 concentration, but the values were statistically insignificant | 760
